Published values of several laboratories.
Each line is one published result; the experiments were not run side by side.
Target: Membrane-associated tyrosine- and threonine-specific cdc2-inhibitory kinase (PKMYT1, Homo sapiens, UniProt Q99640)
Sequence (Q99640 1-499, as in one of the studies): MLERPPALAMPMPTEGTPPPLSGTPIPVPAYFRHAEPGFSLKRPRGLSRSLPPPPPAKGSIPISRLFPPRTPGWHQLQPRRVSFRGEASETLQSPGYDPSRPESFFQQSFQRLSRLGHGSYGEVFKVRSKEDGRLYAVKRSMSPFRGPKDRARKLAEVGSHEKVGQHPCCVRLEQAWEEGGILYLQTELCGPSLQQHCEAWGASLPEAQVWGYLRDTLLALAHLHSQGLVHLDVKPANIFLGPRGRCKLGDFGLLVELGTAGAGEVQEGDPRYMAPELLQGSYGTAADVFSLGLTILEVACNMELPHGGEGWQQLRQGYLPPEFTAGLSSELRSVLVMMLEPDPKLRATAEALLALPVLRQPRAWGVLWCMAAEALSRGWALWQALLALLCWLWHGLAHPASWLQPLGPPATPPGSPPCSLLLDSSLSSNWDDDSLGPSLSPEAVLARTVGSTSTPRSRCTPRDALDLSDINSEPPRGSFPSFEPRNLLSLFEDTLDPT

SMILES | test | setting | endpoint | value
C[C@@H]1CCN(c2nccc(-c3cnn4ncccc34)n2)C1 | binding | 1 µM | remaining binding | 99%
Cc1ccc(C(=O)Nc2ccc(CN3CCN(C)CC3)c(C(F)(F)F)c2)cc1C#Cc1cnc2cccnn12 | enzyme activity, inhibitor | 23.5 nM | remaining activity | 84%
O=C(Nc1cnn(-c2csc(C(=O)NC3COC3)c2)c1)Nc1c(F)cccc1Cl | enzyme activity, inhibitor | 5 µM | remaining activity | 89.6%
C=CCn1c(=O)c2cnc(Nc3ccc(N4CCN(C)CC4)cc3)nc2n1-c1cccc(C(C)(C)O)n1 | thermal stability, DSF | 100 µM | ΔTm | 3 °C
C[C@H](NC(=O)c1cnc2n1[C@](C)(Cc1ccc(C#N)cc1)C(=O)N2c1cc(Cl)c(F)c(Cl)c1)C(=O)NC1(c2ccccn2)CC1 | cell-free assay, competition with immobilised ligand | 1 µM | remaining binding | 79%
CC(C)(C)c1nc2c(s1)c1nc(N)ncc1c1ccc(NS(=O)(=O)c3c(F)cccc3F)c(F)c12 | enzyme activity, inhibitor, radiometric | 1 µM | remaining activity | 84%
c1cnn2ncc(-c3ccnc(N4CCC45COC5)n3)c2c1 | binding | 1 µM | remaining binding | 97%
Nc1ncnc2occ(-c3ccc(NC(=O)Nc4cc(C(F)(F)F)ccc4F)cc3)c12 | cell-free assay, inhibitor | 20 µM | remaining signal | 75%
CNCc1ccccc1-c1csc([C@H](C)Nc2nc(C)nc3cc(OC)c(OC)cc23)c1 | cell-free assay, competition with immobilised ligand | 1 µM | remaining binding | 100%
CC(C)(C)c1nc(-c2cccc(NS(=O)(=O)c3c(F)cccc3F)c2F)c(-c2ccnc(N)n2)s1 | enzyme activity, inhibitor, radiometric | 1 µM | remaining activity | 88%
O=C(Nc1cnn(-c2csc(C(=O)NC3COC3)c2)c1)Nc1ccccc1Cl | enzyme activity, inhibitor | 5 µM | remaining activity | 87%
